Compounds with a hit are over-represented: about 2.3% of the library has one in this group of screens.
TWEAK-Fn14 inh = TWEAK-Fn14 signaling inhibition | TWEAK-stimulated Fn14 reporter cells, luciferase luminescence, 8 h | inhibition, % at 10 µM | actives 2% (n = 360,000) | AID 1159606; in the data active = inhibition above about 50%
LGR2 antag = blocks bursicon-induced cAMP signaling via Drosophila LGR2; HEK293 LGR2, CRE-luciferase, bursicon-stimulated, 4 h; inhibition, % at 9.99 µM; actives 0.35% (n = 380,000);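 active = drop in luminescence signal, shown as inhibition above about 50% in the replicate tests, limit read from the data, passing the limit was not always enough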;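 also: agonist challenge used bursicon conditioned medium at about half maximal strength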
TROY signal inh = blocks TROY-dependent signaling in reporter cells. Q293 LMP1-TROYcd NF-kB luciferase reporter, 4 h. inhibition, % at 10 µM. actives 0.98% (n = 360,000);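 active = compounds whose plate-normalised and pattern-corrected inhibition of the luciferase reporter signal at the single screening dose is 50% or more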
EWS-Fli block = blocks EWS/Fli oncoprotein-driven transcription; A673 NR0B1-luciferase reporter, viability-normalised; inhibition, % at 12.6 µM; actives 0.67% (n = 350,000); AID 651661;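 active = mean inhibition of at least 50% after viability correction, with every replicate also passing that limit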;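 also: firefly luciferase signal divided by Alamar Blue viability fluorescence both relative to DMSO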
FN deposit inh = fibronectin deposition inhibition. AH1F fibroblasts, Alexa488-fibronectin deposition fluorescence, overnight. inhibition, % at 12.6 µM. actives 0.086% (n = 350,000). AID 743247;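 active = mean inhibition across replicates of 30% or more, regardless of how many single replicates reach that level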;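 also: positive control wells lacked labelled fibronectin entirely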
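Assay system: AH1F fibroblast monolayer, labelled fibronectin deposition. Amount: 10000 cells per well. Also added: labelled fibronectin 24 nM. Compound: single-point pinned compound. Incubation: cell attachment 1 h, compound and FN exposure overnight. Detection: fluorescence after three HBSS washes, excitation 485 nm, emission 525 nm. Read-out: inhibition of fibronectin deposition signal.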
XiGFP reactiv = reactivates the inactive X chromosome in mouse fibroblasts; XiGFP mouse fibroblasts, % GFP-positive cells imaging, 3 d; cells co-treated with 5-aza-dC sensitizer; scaled so ellipticine positive control = 100%; actives 0.055% (n = 360,000); activation, % at 7.58 µM;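 active = mean normalized replicate activation at least 10% and every replicate at or above 10%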;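 also: 0% = median of on-plate neutral control wells and 100% = ellipticine 6 µM median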
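Material: XiGFP fibroblasts, SV40-immortalized. Buffer or medium: DMEM plus 5-aza-dC sensitizer. Compound: single concentration per compound, delivered by pin transfer. Times: 3 days compound exposure. Controls: ellipticine 6 µM.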
* = called active by the depositor; nt = no result given; ! = a repeat was not active.

SMILES	TWEAK-Fn14 inh	LGR2 antag	TROY signal inh	EWS-Fli block	FN deposit inh	XiGFP reactiv
Cc1cc(N/C=C/C(=O)c2cccs2)ccc1F	-1	-44	-30	-83	1	0
O=C1C(=Cc2ccccc2[N+](=O)[O-])Cc2ccccc21	95*	4	12	38	2	0
CCCNC(=O)N1CC2(C1)[C@H](c1ccccc1)[C@H](CO)N2Cc1cccc(Cl)c1	nt	-1	nt	-19	nt	0
CCN(CC)c1ccc(/C=N/Nc2nc3ccccc3[nH]2)cc1	95*	-25	43	nt	26	0
c1cncc(-c2csc(-c3cccnc3)n2)c1	-2	2	-10	-9	10	0
CC(C)(C)c1ccc(-c2cc(N)n[nH]2)cc1	47	nt	43	63*	4	0
COc1ccccc1NS(=O)(=O)c1cccc(NC(=O)NCCCl)c1	2	10	-12	-19	3	0
CCCC#Cc1cnc2c(c1)C(=O)N([C@H](C)CO)C[C@@H](C)[C@@H](CN(C)S(=O)(=O)c1cn(C)cn1)O2	nt	2	nt	6	nt	0
CC1(c2ccccc2)NC(=O)N(CC(=O)NCCC2=CCCCC2)C1=O (stereo unspecified)	2	nt	57*	nt	-2	nt
COc1ccc([C@H]2CC(=O)C=C(c3c(OC)cccc3OC)C2)cc1	-2	-7	8	63*	25	0
O=C(NCCO)c1cccc(Nc2nc(-c3ccccc3)c3cc(Cl)ccc3n2)c1	51*	nt	22	nt	nt	nt
N/C(=N\OC(=O)c1cc(Cl)ccc1Cl)c1ccccn1	75*	34	34	44	0	0
COc1ccccc1CNC(=O)c1oc2ccc(S(=O)(=O)N3CCOCC3)cc2c1C	52*	7	-2	-5	2	0
Clc1ccc(-n2ncc3c(NCc4cccnc4)ncnc32)cc1Cl	19	-67	51*	nt	-10	0
CNC[C@H]1Oc2ccc(NS(C)(=O)=O)cc2C(=O)N(C)C[C@H]1C	nt	nt	nt	nt	-2	0
CCOC(=O)CSc1n[nH]c(NC(=O)c2ccccc2)n1	27	4	16	10	nt	nt
CC1(C(=O)Nc2cccc(OC(F)(F)F)c2)Cc2c(-c3cccc(C(F)(F)F)c3)ccnc2O1 (stereo unspecified)	-4	9	-4	8	16	0
O=C(C1CCOCC1)N1CC(=O)N2[C@H](CO)[C@H](c3ccc(-c4cccnc4)cc3)[C@@H]2C1	nt	-4	nt	-9	-3	0
CO[C@@H]1CN(C)C(=O)c2cc(NC(=O)NC(C)C)ccc2OC[C@H](C)N(CCC(F)(F)F)C[C@@H]1C	nt	-14	nt	1	nt	0
O=C(c1[nH]c(C(F)(F)F)nc1-c1ccccc1)N1CCN(c2cccc(C(F)(F)F)n2)CC1	5	-4	-1	55*	4	0
O=C(C[C@H]1CC[C@H]2[C@@H](COC[C@@H](O)CN2C(=O)Nc2cc(Cl)cc(Cl)c2)O1)NCC1CCCCC1	nt	-5	nt	-1	-10	0
COc1ccc2nc(C)cc(N/N=C/c3cccc(OC)c3O)c2c1	-59	5	-42	68*	-7	0
COc1ccc(NC(=O)C2=Cc3ccccc3OC2)cc1	52*	38	2	3	9	0
Cc1cc(-c2ccc(C(C)C)c(S(=O)(=O)N3CCOc4ccccc43)c2)on1	-7	10	15	4	0	0
CN(C)C(=O)C[C@H]1CC[C@H]2[C@@H](COC[C@@H](O)CN2CC2CC2)O1	nt	-20	nt	-3	1	0
SMILES	TWEAK-Fn14 inh	LGR2 antag	TROY signal inh	EWS-Fli block	FN deposit inh	XiGFP reactiv
O=C(Nc1ccccc1)N1CCCCN2[C@@H](CO)[C@@H](c3ccc(-c4ccccc4)cc3)[C@@H]2C1	nt	27	nt	65*	nt	0
Cn1nnnc1Sc1ncnc2scc(-c3cccc4c3sc3ccccc34)c12	25	32	-9	11	-3	0
C[C@@H]1CCCCO[C@@H](CN(C)CC2CCCCC2)[C@H](C)CN([C@H](C)CO)C(=O)c2cc(NC(=O)Nc3ccc(C(F)(F)F)cc3)ccc2O1	nt	10	nt	76*	-2	0
COc1cc(CN2CCc3ccccc3C2)cc([N+](=O)[O-])c1O	0	-1	10	15	0	0
CC(=O)c1c(C)[nH]c(C(=O)Nc2nc(C)cs2)c1C	94*	nt	65*	74*	-1	1
Cc1ccc(OCC(=O)c2cc(C)n(Cc3cccs3)c2C)c([N+](=O)[O-])n1	3	11	-11	53*	-3	0
Fc1ccc(CNc2ncccn2)cc1	15	-3	-2	-14	-2	0
O=C(Nc1nc2ccccc2s1)c1ccc(N2CCCCC2)c([N+](=O)[O-])c1	81*	nt	45	-19	-5	0
O=C(COc1cccc(Cl)c1)Nc1nc(-c2ccc(S(=O)(=O)N3CCOCC3)cc2)cs1	57*	nt	38	nt	nt	nt
Cc1nnc(NC(=O)c2cc3ccccc3o2)s1	12	-36	-18	-97	-1	0
CC[C@@H](C(=O)[C@@H](C)[C@@H](O)[C@H](C)[C@@H]1O[C@@H]([C@@H](CC)C(=O)O)CC[C@@H]1C)[C@H]1O[C@]2(C=C[C@@H](O)[C@]3(CC[C@@](C)([C@H]4CC[C@](O)(CC)[C@H](C)O4)O3)O2)[C@H](C)C[C@@H]1C	56*	nt	51*	12	11	0
CCCC(NCC(O)COc1ccc(-c2ccccc2)cc1)c1ccccc1 (stereo unspecified)	-9	75*	22	42	-8	0
CN1CCN(c2ccc(-c3cccc(NC(=O)COc4ccc(Cl)cc4Cl)c3)nn2)CC1	63*	-27	74*	32	nt	0
O=C(CSc1ccc(-c2ccccn2)nn1)c1ccc(F)cc1	82*	-8	-11	-7	3	nt
OC[C@@H]1[C@@H](c2ccc(C#CC3CC3)cc2)[C@H]2CN(CCC(F)(F)F)CCCCN12	nt	nt	nt	-7	nt	nt
CCn1c(SCC#N)nc2c(c1=O)C1(CCCC1)Cc1ccccc1-2	6	nt	18	nt	nt	nt
CCCCNc1c(-c2ccc(OC)c(SC3CCCCC3)c2)nc2ccc(C)cn12	59*!	52*!	13	27	-12	0
COc1cc2c(c(OC)c1OC)-c1ccc(SC)c(=O)cc1C(NC=O)CC2 (stereo unspecified)	57*	20	29	62*	-28	1
CN1C(=O)c2cc(NC(=O)Cc3cccs3)ccc2OC[C@H]2O[C@H](CC(=O)NCc3ccc(-c4ccccc4)cc3)CC[C@H]21	nt	3	nt	-5	3	0
Cc1ccc(-c2ccc3c(c2)O[C@@H](CN(C)C(=O)Nc2ccc(F)cc2)[C@H](C)CN([C@H](C)CO)S3(=O)=O)cc1	nt	17	nt	29	12	0
Cc1noc(C)c1NC(=O)N[C@@H]1C=C[C@@H](CC(=O)NCCCN(C)C)O[C@@H]1CO	nt	7	nt	nt	7	0
COc1cc(/C=C/[N+](=O)[O-])ccc1OC(=O)c1cc2ccccc2oc1=O	20	nt	53*	12	-6	0
O=C(CCS(=O)(=O)c1ccc(Cl)cc1)Nc1nccs1	5	-17	57*	-4	4	0
CC(C)[C@@H]1COCn2nncc2CC[C@H](Cc2ccccc2)C(=O)N1	nt	2	nt	4	-13	0
O=C(C[C@H]1C=C[C@@H](NC(=O)Nc2ccc3c(c2)OCO3)[C@@H](CO)O1)NCc1ccccc1	nt	nt	nt	nt	-8	0

High-throughput results deposited in PubChem by several laboratories.
